The source made the active and inactive calls. The rule behind the calls is not given here.
Tests used:
Homo sapiens = organism: Homo sapiens; assay: Tested for in vitro inhibition of collagen-induced aggregation of human platelets; assay type: functional
Rattus norvegicus [1] = assay: Tested for analgesic activity in acetylcholine-induced body constriction assay. Not Active (NA) upto 100 mg/kg peroral dose; assay type: functional, organism-based; set-up: dose 100 mg/kg
Rattus norvegicus [2] = assay: Tested for effective dose in rat adjuvant-induced polyarthritis (AA) test in II phase. Not Active (NA) up to 125 mg/kg peroral dose; assay type: functional, organism-based; set-up: dose 125 mg/kg
Rattus norvegicus [3] = assay: Tested for effective dose in rat adjuvant-induced polyarthritis (AA) test in III phase. Not Active (NA) up to 125 mg/kg peroral dose; assay type: functional, organism-based; set-up: dose 125 mg/kg
Rattus norvegicus [4] = assay: Tested for analgesic activity in acetylcholine-induced body constriction assay by peroral administration; assay type: functional; conditions: po
Rattus norvegicus [5] = organism: Rattus norvegicus; assay: Tested for effective dose in rat adjuvant-induced polyarthritis (AA) test in II phase; assay type: functional
Rattus norvegicus [6] = organism: Rattus norvegicus; assay: Tested for effective dose in rat adjuvant-induced polyarthritis (AA) test in III phase; assay type: functional
Rattus norvegicus [7] = assay: Tested for ulcerogenic activity by peroral administration in rat; assay type: functional
Summary of the method: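 Rats were given the compound by mouth at doses up to 100 mg/kg, and ulcerogenic activity was assessed.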

| Compound | IC50 (Homo sapiens) | ED50 (Rattus norvegicus [1]) | ED50 (Rattus norvegicus [2]) | ED50 (Rattus norvegicus [3]) | ED50 (Rattus norvegicus [4]) | ED50 (Rattus norvegicus [5]) | ED50 (Rattus norvegicus [6]) | UD50 (Rattus norvegicus [7]) |
| --- | --- | --- | --- | --- | --- | --- | --- | --- |
| Cn1c(CC(=O)O)cc(CO)c1C(=O)c1ccc(Cl)cc1 | 529000 nM | inactive | inactive | inactive | – | – | – | – |
| COc1ccc2c(c1)c(CC(=O)O)c(C)n2C(=O)c1ccc(Cl)cc1 [INDOMETHACIN] | 1800 nM | – | – | – | – | – | – | – |
| Cc1cc(CC(=O)[O-])n(C)c1C(=O)c1ccc(Cl)cc1.O.O.[Na+] [ZOMEPIRAC SODIUM] | 1630 nM | – | – | – | 0.72 mg/kg | 0.72 mg/kg | 5.67 mg/kg | 13.9 mg/kg |
